Data from PMC12484386 (Journal of Clinical Pharmacology, 2025).

Experiments:
[1] = tested on: AAG; experiment: Separate in vitro equilibrium dialysis study, binding to AAG; format: in vitro ADME; conditions: AAG (alpha-1-acid glycoprotein)
[2] = tested on: plasma protein; conditions: cited from earlier work
[3] = cited from earlier work
[4] = Renal impairment study; format: in vivo, human
Procedure, shortened: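 Renal function by Cockcroft-Gault. Parent and M11 plasma predose to 240 h by LC-MS/MS (1.00-750 ng/mL); unbound fraction by equilibrium dialysis at 4 h. Ln-parameters by one-way ANOVA; GMR with 90% CI.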

[5] = Safety and tolerability, hepatic impairment study; format: in vivo, human
[6] = Safety and tolerability, renal impairment study; format: in vivo, human
[7] = Plasma protein binding in human plasma at 1-10 µM; format: in vitro ADME
[8] = target: HSA (Homo sapiens, UniProt P02768); experiment: Separate in vitro equilibrium dialysis study, binding to HSA; format: in vitro ADME; conditions: HSA (human serum albumin)
HSA, sequence (P02768 25-609): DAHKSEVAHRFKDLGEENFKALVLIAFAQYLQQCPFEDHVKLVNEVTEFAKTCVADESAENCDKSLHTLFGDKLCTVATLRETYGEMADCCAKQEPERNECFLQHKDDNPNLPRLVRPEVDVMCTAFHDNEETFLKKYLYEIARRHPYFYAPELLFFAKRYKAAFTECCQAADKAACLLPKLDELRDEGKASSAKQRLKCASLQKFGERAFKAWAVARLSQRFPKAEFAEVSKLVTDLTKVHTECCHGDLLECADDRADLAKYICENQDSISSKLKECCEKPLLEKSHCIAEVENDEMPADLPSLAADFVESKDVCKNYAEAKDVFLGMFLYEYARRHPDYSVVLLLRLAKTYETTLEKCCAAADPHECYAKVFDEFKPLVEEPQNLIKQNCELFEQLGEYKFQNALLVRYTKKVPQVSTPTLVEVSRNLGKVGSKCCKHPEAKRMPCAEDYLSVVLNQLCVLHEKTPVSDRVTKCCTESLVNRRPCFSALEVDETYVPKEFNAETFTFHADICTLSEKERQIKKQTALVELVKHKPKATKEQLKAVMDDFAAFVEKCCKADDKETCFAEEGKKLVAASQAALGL

[9] = single oral 5 mg radiolabeled fruquintinib, healthy volunteers; cited from earlier work
[10] = Hepatic impairment study; format: in vivo, human
Procedure, shortened: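 Open-label single oral dose after ≥10 h overnight fast, held to 2 h postdose: Child-Pugh B (n=8) 2 mg; matched normal hepatic function (n=8) 5 mg. Parent and M11 plasma sampled predose to 240 h by validated LC-MS/MS (1.00-750 ng/mL). Data dose-normalized to 5 mg. Ln-transformed parameters by one-way ANOVA, cohort fixed; GMR and 90% CI back-transformed; unbound parameters analysed likewise.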

[11] = cited from earlier work; remark: listed apart in the source
[12] = cited from earlier work; remark: listed apart in the source
[13] = moderate renal impairment vs normal renal function
[14] = severe renal impairment compared with normal renal function
[15] = severe renal impairment vs normal renal function
[16] = moderate hepatic impairment vs normal hepatic function

fraction unbound at 0.1 µM [1]: 0.356
fraction unbound at 1 µM [1]: 0.358
fraction unbound at 10 µM [1]: 0.413
CL/F, mean (SD) ([4]; moderate renal impairment (CrCl 30-59 mL/min), N = 8, single oral 5 mg): 14.2 mL/min
difference across Cmax, AUC0-t, and AUC0-inf ([4]; moderate renal impairment compared with normal renal function): less than 8%
LS GMR DN AUC0-inf [90% CI] [4, 13]: 1.07
LS GMR DN AUC0-t [90% CI] [4, 13]: 1.06
LS GMR DN Cmax [90% CI] [4, 13]: 0.95
CL/F, mean (SD) ([4]; normal renal function, N = 8, single oral 5 mg): 15.0 mL/min
CL/F, mean (SD) ([4]; severe renal impairment (CrCl 15-29 mL/min), N = 8, single oral 2 mg): 15.0 mL/min
difference in AUCs [4, 14]: less than 3%
dose-normalized Cmax lower [4, 14]: approximately 11%
LS GMR DN AUC0-inf [90% CI] [4, 15]: 1.01
LS GMR DN AUC0-t [90% CI] [4, 15]: 0.97
LS GMR DN Cmax [90% CI] [4, 15]: 0.89
fraction unbound at 1 µM [7]: 0.046
fraction unbound at 3 µM [7]: 0.047
fraction unbound at 10 µM [7]: 0.047
fraction unbound at 0.1 µM [8]: 0.0565
fraction unbound at 1 µM [8]: 0.0635
fraction unbound at 10 µM [8]: 0.0627
CL/F, mean (SD) ([10]; moderate hepatic impairment (Child-Pugh B), N = 8, single oral 2 mg): 17.4 mL/min
difference in dose-normalized Cmax ([10]; moderate hepatic impairment compared with normal hepatic function): less than 5%
AUCs lower ([10]; moderate hepatic impairment compared with normal hepatic function, dose normalized): approximately 10%
LS GMR DN AUC0-inf [90% CI] [10, 16]: 0.91
LS GMR DN AUC0-t [90% CI] [10, 16]: 0.89
LS GMR DN Cmax [90% CI] [10, 16]: 1.04
CL/F, mean (SD) ([10]; normal hepatic function, N = 8, single oral 5 mg): 15.3 mL/min
SMILES: CNC(=O)c1c(C)oc2cc(Oc3ncnc4cc(OC)c(OC)cc34)ccc12 [fruquintinib]
protein binding in human plasma [2]: approximately 95%
change in fruquintinib exposure ([3]; co-administration with itraconazole, a strong CYP3A inhibitor): did not result in clinically meaningful change
reduction of fruquintinib exposure ([3]; concurrent use of rifampin, a strong metabolic enzyme inducer): approximately 65%
participants with treatment emergent adverse events (TEAEs) ([5]; 4 of the 16 participants, all TEAEs in moderate hepatic impairment): 25.0%
tolerability ([5]; both studies, single dose 2 or 5 mg): generally well tolerated
participants with treatment-related TEAEs ([5]; hepatic impairment study, three of 16 participants): 18.8%
participants with dizziness ([5]; moderate hepatic impairment, one of 8, grade 1, nonserious, related): 12.5%
participants with urinary tract infection ([5]; moderate hepatic impairment, one of 8, grade 2, nonserious, not related): 12.5%
participants with TEAEs ([6]; 3 of the 24 participants): 12.5%
participants with headache ([6]; moderate renal impairment, one of eight, grade 1, nonserious, not related): 12.5%
participants with hypoglycemia ([6]; moderate renal impairment, one of eight, grade 3, nonserious, not related): 12.5%
participants with eye pruritis and periorbital edema ([6]; normal renal function, one of eight, grade 1, nonserious, not related): 12.5%
dose recovered in feces [9]: 30%
dose recovered in urine [9]: approximately 60%
dose recovered unchanged in feces [9]: 5%
dose recovered unchanged in urine [9]: 0.5%
elimination half-life (t1/2) [11]: approximately 42 h
weight-normalized apparent clearance [11]: approximately 0.17 mL/min/kg
time to steady-state concentrations ([11]; consecutive QD dosing): 14 days
median time to maximum plasma concentration (Tmax) ([11]; oral administration, patients with cancer): approximately 2 h
accumulation at steady-state ([11]; relative to a single dose, QD dosing): approximately 4 fold
inter-individual variability in apparent oral clearance [12]: 26%
impact of mild to moderate renal impairment and mild hepatic impairment on PK ([12]; population PK analysis): no clinically meaningful impact
